Laboratory results reported in ChEMBL document CHEMBL2040794, “Synthesis and structure-activity analysis of new phosphonium salts with potent activity against African trypanosomes” (J Med Chem, 2012).

Assays:
[1] = test system: Trypanosoma brucei rhodesiense; test: Antitrypanosomal activity against Trypanosoma brucei rhodesiense STIB900 infected in rat L6 cells after 72 hrs by alamar blue assay; type: functional, organism-based; conditions: Trypanosoma brucei, STIB900, 72 h
[2] = test system: L6; test: Cytotoxicity against rat L6 cells after 72 hrs by alamar blue assay; type: cell-based
[3] = Selectivity index, ratio of EC50 for rat L6 cells to EC50 for Trypanosoma brucei rhodesiense STIB900; type: toxicity, cell-based; conditions: for selectivity ratio: L6 cells, read-out: Ratio EC50
Summary of the method: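 Ratio of EC₅₀ in L6 cells to EC₅₀ against T. b. rhodesiense STIB900, both from Alamar blue assays.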

[4] = test system: Trypanosoma brucei brucei; test: Antitrypanosomal activity against wild type Trypanosoma brucei brucei Lister 427 after 3 days by alamar blue assay; type: functional, organism-based
Summary of the method: (§1)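 Bloodstream-form T. b. brucei (wild-type s427; TbAT1-KO, made from s427 by TbAT1 deletion; B48, selected from TbAT1-KO in vitro on pentamidine, lacking functional HAPT1). Cells were exposed to compound for 48 h, then resazurin (Alamar blue) was added for a further 24 h. A single fluorescence reading gave EC50.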

[5] = test system: Trypanosoma brucei brucei; test: Antitrypanosomal activity against diminazene aceturate-resistant TbAT1 gene-deficient Trypanosoma brucei brucei AT1-KO after 3 days by alamar blue assay; type: functional, organism-based; summary of the method: as §1
[6] = test system: Trypanosoma brucei brucei; test: Resistance factor, ratio of EC50 for diminazene aceturate-resistant TbAT1 gene-deficient Trypanosoma brucei brucei AT1-KO to EC50 for wild type Trypanosoma brucei brucei Lister 427; type: functional
Summary of the method: (§2)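 Resistance factor is the EC50 in the resistant line (TbAT1-KO or B48) divided by the EC50 in wild-type s427. […] Resistant and wild-type EC50s were compared by Student t-test.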

[7] = test system: Trypanosoma brucei brucei; test: Antitrypanosomal activity against diminazene-, pentamidine-, and melaminophenyl arsenical-resistant HAPT1-deficient Trypanosoma brucei brucei B48 after 3 days by alamar blue assay; type: functional, organism-based; summary of the method: as §1
[8] = test system: Trypanosoma brucei brucei; test: Resistance factor, ratio of EC50 for diminazene-, pentamidine-, and melaminophenyl arsenical-resistant HAPT1-deficient Trypanosoma brucei brucei B48 to EC50 for wild type Trypanosoma brucei brucei Lister 427; type: functional; summary of the method: as §2
[9] = Cytotoxicity against human HEK cells after 3 days by alamar blue assay; type: cell-based, HEK293
Summary of the method: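 Human embryonic kidney cells tested by resazurin (Alamar blue) assay: 48 h with compound, then 24 h more after dye addition, single reading; EC₅₀ derived.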

[10] = Selectivity index, ratio of EC50 for human HEK cells to EC50 for wild type Trypanosoma brucei brucei Lister 427; type: toxicity, cell-based, HEK293; conditions: for selectivity ratio: HEK cells, read-out: Ratio EC50
Summary of the method: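 Ratio of EC₅₀ in HEK cells to EC₅₀ in wild-type T. b. brucei s427, both from resazurin assays.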

[11] = Trypanosoma brucei, Lister 427, 72 h
[12] = Trypanosoma brucei, AT1-KO, 72 h

| Structure (SMILES) | EC50 [1] [nM] | EC50 ([2]; Rattus norvegicus, L6, 72 h) [nM] | selectivity ratio [3] | EC50 [4, 11] [nM] | EC50 [5, 12] [nM] | Ratio EC50 [6] | EC50 ([7]; Trypanosoma brucei, B48, 72 h) [nM] | Ratio EC50 [8] | EC50 ([9]; Homo sapiens, HEK293, 72 h) [nM] | selectivity ratio [10] | EC50 ([2]; l6) [nM] | Ratio EC50 ([3]; l6) | EC50 [4] [nM] | EC50 [5] [nM] | EC50 [7] [nM] | EC50 ([9]; hek293) [nM] | Ratio EC50 ([10]; hek293) |
| --- | --- | --- | --- | --- | --- | --- | --- | --- | --- | --- | --- | --- | --- | --- | --- | --- | --- |
| [Br-].[Br-].c1ccc2c([P+](Cc3ccc(Oc4ccc(C[P+](c5cccc6ccccc56)(c5cccc6ccccc56)c5cccc6ccccc56)cc4)cc3)(c3cccc4ccccc34)c3cccc4ccccc34)cccc2c1 | 384 | 3450 | 9 | 160 | 140 | 0.9 | 128 | 0.8 | 114000 | 722 |  |  |  |  |  |  |  |
| CC(C)[P+](Cc1ccc(Cc2ccc(C[P+](c3ccccc3)(c3ccccc3)C(C)C)cc2)cc1)(c1ccccc1)c1ccccc1.[Br-].[Br-] | 534 | 3440 | 6.4 | 440 | 400 | 0.9 | 430 | 1 | > 300000 | > 680 |  |  |  |  |  |  |  |
| COc1ccccc1[P+](Cc1ccc(C(=O)c2ccc(C[P+](c3ccccc3)(c3ccccc3OC)c3ccccc3OC)cc2)cc1)(c1ccccc1)c1ccccc1OC.[Br-].[Br-] | 230 | 6400 | 28 | 240 | 320 | 1.3 | 190 | 0.8 | 107000 | 438 |  |  |  |  |  |  |  |
| COc1ccccc1[P+](Cc1ccc(Oc2ccc(C[P+](c3ccccc3OC)(c3ccccc3OC)c3ccccc3OC)cc2)cc1)(c1ccccc1OC)c1ccccc1OC.[Br-].[Br-] | 153 | 1270 | 8 | 56 | 57 | 1 | 45 | 0.8 | 141000 | 2520 |  |  |  |  |  |  |  |
| COc1ccccc1[P+](Cc1ccc(C(=O)c2ccc(C[P+](c3ccccc3OC)(c3ccccc3OC)c3ccccc3OC)cc2)cc1)(c1ccccc1OC)c1ccccc1OC.[Br-].[Br-] | 200 | 9000 | 45 | 110 | 160 | 1.5 | 80 | 0.7 | 131000 | 1180 |  |  |  |  |  |  |  |
| Cc1cccc([P+](Cc2ccc(C(=O)c3ccccc3)cc2)(c2cccc(C)c2)c2cccc(C)c2)c1.[Br-] | 274 | 2610 | 9.5 | 170 | 150 | 0.8 | 110 | 0.7 | 48200 | 281 |  |  |  |  |  |  |  |
| Cc1ccc([P+](Cc2ccc(C(=O)c3ccccc3)cc2)(c2ccccc2)c2ccccc2)cc1.[Br-] | 267 | 7720 | 29 | 150 | 150 | 1 | 100 | 0.7 | 76800 | 504 |  |  |  |  |  |  |  |
| Cc1ccc([P+](Cc2ccc(S(=O)(=O)c3ccc(C[P+](c4ccc(C)cc4)(c4ccc(C)cc4)c4ccc(C)cc4)cc3)cc2)(c2ccc(C)cc2)c2ccc(C)cc2)cc1.[Br-].[Br-] | 173 | 22000 | 127 | 230 | 253 | 1.1 | 270 | 1.2 | > 300000 | > 1300 |  |  |  |  |  |  |  |
| Cc1ccc(C[P+](c2ccccc2)(c2ccccc2)c2ccccc2)cc1.[Cl-] | 216 | 10400 | 48 | 23 | 24 | 1 | 23 | 1 | > 300000 | > 12500 |  |  |  |  |  |  |  |
| COc1ccccc1[P+](Cc1ccc(C(=O)c2ccccc2)cc1)(c1ccccc1OC)c1ccccc1OC.[Br-] | 376 | 3970 | 10 | 210 | 220 | 1.1 | 150 | 0.7 | 63200 | 306 |  |  |  |  |  |  |  |
| CCCCCCCC[P+](CCCCCCCC)(CCCCCCCC)Cc1ccc(C(=O)c2ccc(C[P+](CCCCCCCC)(CCCCCCCC)CCCCCCCC)cc2)cc1.[Br-].[Br-] | 220 | 1000 | 5 | 42 | 61 | 1.4 | 45 | 1.1 | 27000 | 639 |  |  |  |  |  |  |  |
| Cc1ccc([P+](Cc2ccc(CCc3ccc(C[P+](c4ccc(C)cc4)(c4ccc(C)cc4)c4ccc(C)cc4)cc3)cc2)(c2ccc(C)cc2)c2ccc(C)cc2)cc1.[Br-].[Br-] | 84 |  |  |  |  | 1 |  | 1 | 32400 | 213 | 656 | 7.8 | 150 | 150 | 150 |  |  |
| Cc1ccc([P+](Cc2ccc(CCCc3ccc(C[P+](c4ccc(C)cc4)(c4ccc(C)cc4)c4ccc(C)cc4)cc3)cc2)(c2ccc(C)cc2)c2ccc(C)cc2)cc1.[Br-].[Br-] | 81 | 1800 | 22 |  | 49 | 1.7 | 53 | 1.8 |  |  |  |  | 29 |  |  | 25800 | 897 |
| Cc1ccc([P+](CCc2ccc(CCCc3ccc(CC[P+](c4ccc(C)cc4)(c4ccc(C)cc4)c4ccc(C)cc4)cc3)cc2)(c2ccc(C)cc2)c2ccc(C)cc2)cc1.[Cl-].[Cl-] | 73 | 645 | 8.8 | 77 | 43 | 0.6 | 48 | 0.6 | 5600 | 73 |  |  |  |  |  |  |  |
| O=C(c1ccc(C[P+](c2ccc(Cl)cc2)(c2ccc(Cl)cc2)c2ccc(Cl)cc2)cc1)c1ccc(C[P+](c2ccc(Cl)cc2)(c2ccc(Cl)cc2)c2ccc(Cl)cc2)cc1.[Br-].[Br-] | 410 | 7200 | 18 | 940 | 1370 | 1.5 | 950 | 1 | 63000 | 67 |  |  |  |  |  |  |  |
